Measured values gathered from unrelated publications.
Each line is one published result; the experiments were not run side by side.
Target: TRAF2 and NCK-interacting protein kinase (TNIK, Homo sapiens, UniProt Q9UKE5)

SMILES | read-out | technique | tested at | remaining binding [%]
F[C@@H]1CCN(c2nccc(-c3cnn4ncccc34)n2)C1 | binding | – | 1 µM | 100
CNC(=O)[C@@H]1CC[C@@H](n2c(-c3ccc4cnccc4c3)nc3ccc(C(=O)NCc4cccc(C(N)=O)c4)cc32)C1 | binding | competition with immobilised ligand | 1 µM | 90
O=C(NCC1CCOCC1)c1n[nH]cc1NC(=O)c1c(F)cccc1F | binding | competition with immobilised ligand | 1 µM | 84
CN([C@@H]1CCc2c(CC(=O)O)c3cc(S(C)(=O)=O)ccc3n2C1)S(=O)(=O)c1ccc(F)cc1 | cell-free assay | competition with immobilised ligand | 1 µM | 100
O=C(c1ccc(Nc2ncc(Cl)c(-c3ccc(Cl)s3)n2)cc1)N1CCC(N2CCCC2)CC1 | binding | competition with immobilised ligand | 1 µM | 43
CNC(=O)Nc1ccc2c(c1)CC[C@@]21OC(=O)N(CC(=O)N(Cc2ccc(F)cc2)[C@@H](C)C(F)(F)F)C1=O | cell-free assay | competition with immobilised ligand | 1 µM | 93
O=C(NCCCN1CCOCC1)c1ccc(Nc2ncc(Cl)c(-c3ccc(Cl)s3)n2)cc1 | binding | competition with immobilised ligand | 1 µM | 44
COc1cnc(Nc2cccc(S(N)(=O)=O)c2)nc1N1CCN(c2ccccc2)CC1 | binding | competition with immobilised ligand | 1 µM | 75
C[C@@H](c1cccc(C#N)c1)n1cc(Cl)cc(C(N)=O)c1=N | cell-free assay | competition with immobilised ligand | 1 µM | 56
N[C@@H]1CCN(c2nccc(-c3cnn4ncccc34)n2)C1 | binding | – | 1 µM | 100
CCC(=N\O)/C(C)=C/c1ccc(F)cc1 | cell-free assay | competition with immobilised ligand | 1 µM | 93
CN(C)c1nccc(-c2cnc3ncccn23)n1 | binding | – | 1 µM | 84
CCC(=O)N[C@@H]1CC[C@H](C(=O)N(C)c2ccc(-c3nc4ccccc4o3)cc2)C1 | cell-free assay | competition with immobilised ligand | 1 µM | 100
FC(F)(F)Oc1cccc(-c2cnc3ccc(-c4ccncc4)nn23)c1 | binding | competition with immobilised ligand | 5 µM | 29
C[C@@H]1CCN(c2nccc(-c3cnn4ncccc34)n2)C1 | binding | – | 1 µM | 90
O=C(NCCCN1CCOCC1)c1ccc(Nc2nccc(-c3cc4ccccc4s3)n2)cc1 | binding | competition with immobilised ligand | 1 µM | 69
CN(CCCC(F)(F)F)c1nccc(-c2cnn3ncccc23)n1 | binding | – | 1 µM | 100
CC(C)(O)c1cncc(-c2nc3ccc(F)cc3n2C2CC2)c1 | cell-free assay | competition with immobilised ligand | 1 µM | 100
CC1CCCN1c1nccc(-c2cnn3ncccc23)n1 (stereo not drawn) | binding | – | 1 µM | 95
c1cncc(-c2cccc(Nc3nccc(NC4CCCCC4)n3)c2)c1 | binding | competition with immobilised ligand | 10 µM | 33
CCN1CCN(Cc2ccc(C(=O)Nc3ccc(C)c(Oc4ccc5c(c4)CC(=O)N5)c3)cc2C(F)(F)F)CC1 | binding | competition with immobilised ligand | 1 µM | 79
